Hits are enriched below; roughly 2.3% of the tested compounds scored in any of these assays.
TRPC4 inh = blocks the mouse TRPC4 cation channel; Q9QUQ5; B-score at 10 µM; HEK293 TRPC4beta/mu-opioid, DAMGO-evoked Fluo4 calcium flux; stronger effect = lower value; actives 0.39% (n = 300,000);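 active = B-score over 3 SD under the library average, no early fluorescence shift, positive overall ratio signal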
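Signal: kinetic Fluo4 fluorescence imaging of calcium influx. Material: stable TRPC4beta/mu-opioid receptor HEK293 cells. Probe or stimulus: DAMGO in two steps, submaximal then maximal.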
TRPC4 act = activators of mouse TRPC4 channel | HEK293 TRPC4beta/mu-opioid, Fluo4 calcium fluorescence; stronger effect = higher value | B-score at 10 µM | actives 0.49% (n = 310,000) | AID 2237;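 active = B-score above 5 SD of library B-scores, and initial fluorescence ratio not above library mean plus 5 SD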;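 also: positive B-score marks a calcium rise read as TRPC4 activation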
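System: HEK293 cells stably co-expressing mouse TRPC4beta and mu-opioid receptor; Schedule: Fluo4 dye loading 45 min at room temperature, 110 s recording; Detection: Fluo4 fluorescence, kinetic; Evaluation: B-scored integrated calcium fluorescence ratio; Controls: buffer (low) and maximal DAMGO (high).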
TRPC6 activator = activators of mouse TRPC6 channel; AID 2550; B-score at 10 µM; Q61143; HEK293-TRPC6 membrane potential dye fluorescence; stronger effect = higher value; actives 0.13% (n = 310,000);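 active = B-score of the integrated fluorescence ratio above library mean plus 3 SD, and starting fluorescence ratio within library mean plus 5 SD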;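 also: higher score means more depolarization so channel activation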
TRPC4 PAM = allosteric potentiators of mouse TRPC4 channel; HEK293 TRPC4beta/mu-opioid, DAMGO EC20, Fluo-4 Ca2+ flux; stronger effect = higher value; AID 2227; B-score at 10 µM; actives 0.42% (n = 310,000); Q9QUQ5;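 active = B-score of calcium response area above 5 SD of library B-scores, with initial fluorescence ratio within 5 SD of library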;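 also: B-score of integrated fluorescence ratio over time as area under calcium response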
TRPC6 inhibitor = blocks the mouse TRPC6 cation channel; HEK293-TRPC6, membrane potential dye, ACh-evoked depolarization; stronger effect = lower value; B-score at 10 µM; actives 1.1% (n = 310,000); AID 2553;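 active = B-score under library mean minus 3 SD, initial fluorescence not abnormally high, positive integrated signal ratio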;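 also: B-score derived from integrated fluorescence ratio over the kinetic read; more negative B-score means stronger inhibition of depolarization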
TRPC4 sel inh 2 = second selectivity test of TRPC6 inhibitors: effect on mouse TRPC4; shares compounds with TRPC6 inhibitor; HEK293 TRPC4/MOR, membrane potential dye fluorescence; channel activated by saturating DAMGO dose; inhibition, % at 10 µM; actives 42% (n = 920); AID 2776;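 active = compounds whose fluorescence signal differed from control wells by over 3 SD, either direction, in both duplicate plates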
TRPC4 spec = mouse TRPC4 off-target activity of TRPC6 inhibitors | AID 2777 | actives 61% (n = 920) | HEK293 TRPC4/mu-opioid, membrane potential fluorescence | shares compounds with TRPC6 inhibitor | activity change, negative = inhibition, % at 10 µM;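 active = rise or fall in signal beyond 3 SD of buffer-only wells in both replicate plates, either sign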;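 also: integrated kinetic ratio of fluorescence range over baseline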
HEK293 MPD ctr 2-1 = second check of TRPC6 inhibitor effects in parental HEK293 cells | shares compounds with TRPC6 inhibitor | signal change vs control, % at 10 µM | AID 2779 | parental HEK293 membrane potential dye fluorescence; maximal acetylcholine challenge after compound addition | actives 31% (n = 920);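 active = membrane potential signal moving either way by over 3 SD of the maximum-effect control, in both duplicate plates, meaning non-specific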
HEK293 MPD ctr-1 = counter-screen for TRPC6 inhibitors: effect in parental HEK293 cells; shares compounds with TRPC6 inhibitor; parental HEK293 membrane potential dye fluorescence; membrane potential signal change, % at 10 µM; actives 60% (n = 920); AID 2780;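 active = membrane potential signal shifting up or down by more than 3 SD of buffer-only wells, on both duplicate plates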
HEK293 MPD ctr-2 = checks TRPC6 modulator effects in parental HEK293 cells | membrane potential signal change, % at 10 µM | AID 488924 | membrane potential dye fluorescence | shares compounds with TRPC6 inhibitor | actives 51% (n = 2,400);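 active = membrane potential signal moves up or down beyond 5 SD from buffer-only wells, on both duplicate plates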
HEK293 MPD ctr 2-2 = second counter-screen for TRPC6 modulators: effect in parental HEK293 cells; membrane potential dye fluorescence; after compound, maximal acetylcholine stimulation; actives 14% (n = 2,400); shares compounds with TRPC6 inhibitor; inhibition, % at 10 µM;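 active = membrane potential signal drops by more than 5 SD from the mean control signal, in both duplicate plates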;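 also: plate controls were acetylcholine ECmax control wells for no effect and buffer only wells for full effect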
TRPC4/MOR mod = tests whether TRPC6 modulators also affect mouse TRPC4 | shares compounds with TRPC6 inhibitor | HEK293 TRPC4/mu-opioid, membrane potential fluorescence | percent change from control (negative = decrease, positive = increase), % at 10 µM | actives 69% (n = 2,400);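 active = membrane potential signal moved up or down beyond 5 SD of buffer control wells, in both duplicate plates, actives on both sides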;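 also: plate controls were assay buffer wells for no effect and DAMGO maximal-effect wells for full effect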
TRPC4 ctr inh 2 = mouse TRPC4 off-target activity of TRPC6 modulators, second screen; HEK293 TRPC4/mu-opioid, membrane potential dye fluorescence; stimulated with maximal-effect DAMGO; AID 488928; shares compounds with TRPC6 inhibitor; actives 55% (n = 2,400); inhibition, % at 10 µM;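 active = drop in membrane potential signal beyond 5 SD of the control wells in both duplicate plates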;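 also: TRPC4 counter screen for TRPC6 hits run under conditions tuned for TRPC6 not TRPC4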
TRPC6 inh conf = confirmation of mouse TRPC6 inhibitors | shares compounds with TRPC6 inhibitor | HEK293-TRPC6, membrane potential dye, ACh-evoked depolarization | inhibition, % at 10 µM | actives 43% (n = 3,300);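 active = fluorescence ratio falls more than 5 SD below the full-stimulation control mean, in both duplicate runs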;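 also: integrated fluorescence ratio of peak minus minimum over baseline after agonist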
TRPC6 act conf = confirmation of mouse TRPC6 activators | HEK293-TRPC6 membrane potential dye fluorescence, FDSS | shares compounds with TRPC6 inhibitor | activation, % at 10 µM | AID 488961 | actives 11% (n = 2,800);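 active = ratio signal rise beyond 5 SD above unstimulated control wells' mean, seen in both duplicate runs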;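 also: plate controls were buffer EC0 wells for no effect and acetylcholine ECmax response for full effect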
* marks the source's active call; other numbers are inactive results; i = inactive; . = not tested or not shown.

SMILES | TRPC4 inh | TRPC4 act | TRPC6 activator | TRPC4 PAM | TRPC6 inhibitor | HEK293 MPD ctr-2 | HEK293 MPD ctr 2-2 | TRPC4/MOR mod | TRPC4 ctr inh 2 | TRPC6 inh conf | TRPC6 act conf | others
C/C(=N\NC(=O)c1c(C)nc2ccccn12)c1ccco1 | i | i | i | i | -5.7* | -309%* | i | -60%* | 36%* | 50%* | i
O=C(COc1ccc(Br)cc1)N1CCNC1=O | i | i | i | i | i | . | . | . | . | . | .
Cc1cccc(NC(=O)C(C)SCc2nc3sc4c(c3c(=O)[nH]2)CCCC4)n1 (stereo not given) | i | i | i | i | i | . | . | . | . | . | .
CC(C)(C)c1ccc(/C=N/NC(=S)NCc2ccccc2)cc1 | i | i | i | i | i | . | . | . | . | . | .
CN1CCC(NCCC(c2ccc(F)cc2)c2ccc(Cl)cc2)CC1 (stereo not given) | i | i | i | i | -5.4* | 104%* | i | 18%* | 56%* | i | .
O=[N+]([O-])c1ccc(C2CN=C(Nc3ccccc3)S2)cc1 (stereo not given) | i | i | i | i | i | . | . | . | . | . | .
COCCCn1c(=NC(=O)c2ccccc2)c(C#N)cc2c(=O)n3cccc(C)c3nc21 | i | i | i | i | -6.7* | i | i | i | i | i | i
Cc1cc(Nc2ccc3c(c2)OCCO3)c2cc(Cl)ccc2n1 | i | i | i | i | -5.1* | -83%* | i | -16%* | 44%* | i | i
C=CCNC(=O)N1CCc2[nH]c3ccc(F)cc3c2C1 | i | i | i | i | -6.2* | 240%* | i | 18%* | i | 82%* | .
COc1ccc(-c2c[n+](CC(=O)OC3CC(C)CCC3C(C)C)c3n2CCC3)cc1 (stereo not given) | i | i | i | i | -6.1* | 162%* | i | 28%* | i | 55%* | .
CCCCCCCCOC(=O)C[N+](C)(C)C/C=C(/C)Cl | i | i | i | i | -7.6* | . | . | . | . | 61%* | i | TRPC4 sel inh 2=i;TRPC4 spec=0.1%*;HEK293 MPD ctr 2-1=i;HEK293 MPD ctr-1=2.3%*
COc1ccc(CNC(=O)C2=CC(c3ccc(OC)c(OC)c3)=NS(=O)(=O)N2C)cc1 | i | i | i | i | i | . | . | . | . | . | .
CCCc1cc(-c2[nH]ncc2-c2ccc3c(c2)OCCCO3)c(O)cc1O | i | i | i | i | -8* | . | . | . | . | 63%* | i | TRPC4 sel inh 2=i;TRPC4 spec=i;HEK293 MPD ctr 2-1=208%*;HEK293 MPD ctr-1=i
CN(C)CCC(=O)N1c2ccccc2Sc2ccc(Cl)cc21 | i | i | i | i | -8.5* | . | . | . | . | 59%* | . | TRPC4 sel inh 2=i;TRPC4 spec=4.2%*;HEK293 MPD ctr 2-1=i;HEK293 MPD ctr-1=7.7%*
CC1CCc2nc3ccc(S(=O)(=O)N4CCC(C(=O)NC(C)c5ccccc5)CC4)cc3c(C(=O)O)c2C1 (stereo not given) | i | i | i | i | i | . | . | . | . | . | .
CN(C)c1nc(F)c(F)c(S(=O)(=O)c2ccccc2)c1F | i | i | i | i | -5.3* | i | i | i | i | i | i
O=C(O)C(Cc1ccccc1-c1ccccc1)C(=O)O | i | i | i | i | i | . | . | . | . | . | .
C/C(=N/NC(=S)Nc1cccc(C)c1)c1cccc([N+](=O)[O-])c1 | i | i | i | i | -5.3* | i | i | i | 30%* | i | i
Cc1ccc2nc(C)c3c(c2c1)N(c1ccc(F)cc1)CC3 | -6* | i | i | i | -9.6* | . | . | . | . | 105%* | i | TRPC4 sel inh 2=34%*;TRPC4 spec=i;HEK293 MPD ctr 2-1=27%*;HEK293 MPD ctr-1=-194%*
Cc1cccc[n+]1CC(=O)N1c2ccccc2Sc2ccccc21 | i | i | i | i | -11* | . | . | . | . | 93%* | i | TRPC4 sel inh 2=i;TRPC4 spec=i;HEK293 MPD ctr 2-1=-12%*;HEK293 MPD ctr-1=i
CCCN(CC(=O)Nc1ccccc1C)C(=O)c1ccc(=O)n(Cc2ccccc2)n1 | i | i | i | i | -5.1* | 90%* | i | 16%* | i | i | i
Cc1ccc(NC(=O)N2C3CCCC2CC(NC(=O)C(C)(C)C)C3)cc1 (stereo not given) | i | i | i | i | i | . | . | . | . | . | .
O=C(COc1ccc(Br)cc1)Nc1cc(S(=O)(=O)N2CCCCC2)ccc1N1CCCCC1 | i | i | i | i | i | . | . | . | . | . | .
CCN(Cc1ccccc1)c1ccc(/C=N/NC(=S)NC(C)C)cc1 | i | i | i | i | i | . | . | . | . | . | .
CN(C)CCC(=O)N1c2ccccc2Sc2ccc(C(F)(F)F)cc21 | i | i | i | i | -6.3* | 88%* | 92%* | 14%* | 38%* | 89%* | .
COc1ccccc1N1CCN(C/C=C/c2ccc(N(C)C)cc2)CC1 | i | i | i | i | -7.5* | . | . | . | . | i | i | TRPC4 sel inh 2=68%*;TRPC4 spec=-10%*;HEK293 MPD ctr 2-1=i;HEK293 MPD ctr-1=-247%*
Cc1ccc(NS(=O)(=O)c2ccc(C(=O)N3CCC3)cc2)cc1 | i | i | i | i | i | . | . | . | . | . | .
CN1CCN(c2nc(-c3cccnc3)nc3scc(-c4ccccc4)c23)CC1 | -7* | 64* | i | i | i | . | . | . | . | . | .
CC(C)(C)NC(=O)CN1CCN(C(=O)CCl)CC1 | i | i | i | i | i | . | . | . | . | . | .
COc1cccc2sc3ccc(C#CC4(N)CCCCC4)cc3c(=O)c12 | i | i | i | i | -9.2* | . | . | . | . | 57%* | i | TRPC4 sel inh 2=59%*;TRPC4 spec=-15%*;HEK293 MPD ctr 2-1=i;HEK293 MPD ctr-1=-228%*

Bioassay records deposited in PubChem by Johns Hopkins Ion Channel Center.
